Assay results pooled from the literature.
Each line is one published result; the experiments were not run side by side.
Target: Ephrin type-B receptor 1 (EPHB1, Homo sapiens, UniProt P54762)
Residues used in one study (P54762 18-984): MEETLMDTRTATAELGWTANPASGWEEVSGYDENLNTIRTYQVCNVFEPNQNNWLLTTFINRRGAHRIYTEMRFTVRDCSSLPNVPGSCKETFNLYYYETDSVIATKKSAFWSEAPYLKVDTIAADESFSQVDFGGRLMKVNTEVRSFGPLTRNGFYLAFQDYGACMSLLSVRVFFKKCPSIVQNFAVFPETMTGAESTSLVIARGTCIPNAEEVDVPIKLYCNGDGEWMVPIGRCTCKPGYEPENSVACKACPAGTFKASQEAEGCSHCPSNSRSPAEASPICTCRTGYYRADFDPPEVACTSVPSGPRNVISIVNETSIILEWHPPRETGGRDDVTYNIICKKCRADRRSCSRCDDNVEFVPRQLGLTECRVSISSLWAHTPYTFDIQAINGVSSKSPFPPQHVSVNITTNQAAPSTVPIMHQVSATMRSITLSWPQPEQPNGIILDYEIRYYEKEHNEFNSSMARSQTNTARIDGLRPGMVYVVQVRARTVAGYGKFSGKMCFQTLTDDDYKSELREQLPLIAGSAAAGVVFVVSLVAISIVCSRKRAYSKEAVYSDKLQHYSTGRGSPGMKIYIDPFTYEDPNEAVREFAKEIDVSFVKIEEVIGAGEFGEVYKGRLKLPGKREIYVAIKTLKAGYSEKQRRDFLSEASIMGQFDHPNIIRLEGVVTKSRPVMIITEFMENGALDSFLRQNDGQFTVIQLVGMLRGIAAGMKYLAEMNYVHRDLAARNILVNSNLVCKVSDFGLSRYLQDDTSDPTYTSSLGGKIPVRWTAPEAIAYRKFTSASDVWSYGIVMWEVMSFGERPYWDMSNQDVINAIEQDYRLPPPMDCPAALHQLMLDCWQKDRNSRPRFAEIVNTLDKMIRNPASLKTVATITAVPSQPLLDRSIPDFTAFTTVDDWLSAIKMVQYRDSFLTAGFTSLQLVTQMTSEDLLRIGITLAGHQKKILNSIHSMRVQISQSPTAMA

O=c1[nH]c2ccccc2n1C1CCN(Cc2ccc(-c3[nH]c4cc5ncnc5cc4nc3-c3ccccc3)cc2)CC1 — remaining signal (cell-free assay; 0.5 µM): 104%
Cc1nn(C)cc1-c1nc2c(N3CCN(Cc4ccc(Cl)cc4)CC3)c(Cl)cnc2[nH]1 — remaining binding (binding, competition with immobilised ligand; 1 µM): 100%
C#Cc1n[nH]c2c(-c3cn([C@@H](C)c4ccccc4)c(=O)[nH]c3=O)cc(F)cc12 — inhibition (enzyme activity, inhibitor; 0.1 µM): 1.9%
Cn1cncc1[C@](O)(COc1ccc(C#N)cc1-c1ccc(OC(F)(F)F)cc1)c1ccc(C#N)cc1 — remaining binding (cell-free assay, competition with immobilised ligand; 1 µM): 98%
Nc1ncc(-c2nc(N3CCOCC3)nc(N3CCOCC3)n2)c(C(F)F)n1 — remaining binding (cell-free assay, competition with immobilised ligand; 10 µM): 98%
CC(C)(C)c1cc(C=C(C#N)C#N)cc(Br)c1O — remaining activity (enzyme activity, inhibitor; 0.5 µM): 114%
Cn1cc(-c2cc(F)cc(N3CCn4c(cc5c4CCCC5)C3=O)c2CO)cc(Nc2ccc(N3CCN(C4COC4)CC3)cn2)c1=O — inhibition (enzyme activity, inhibitor; 0.1 µM): 6%
COc1ncccc1-c1cnn2ccc(N3CCN(C(=O)OC(C)C)CC3)nc12 — remaining binding (binding, competition with immobilised ligand; 1 µM): 100%
COc1cc(Nc2ncc(F)c(Nc3ccc4c(n3)NC(=O)C(C)(C)O4)n2)cc(OC)c1OC — inhibition (binding, competition with immobilised ligand; 10 µM): 96%
Cn1cc(-c2cccc(N3CCc4c(sc5c4CC(C)(C)C5)C3=O)c2CO)cc(Nc2ccncn2)c1=O — inhibition (enzyme activity, inhibitor; 1 µM): 4%
N#CC1(c2ccccn2)CCN(Cc2cc(C(=O)O)c(=O)n3ccccc23)CC1 — remaining binding (cell-free assay, competition with immobilised ligand; 1 µM): 100%
C#Cc1n[nH]c2c(-c3cn(C(C)c4ccccn4)c(=O)[nH]c3=O)cc(F)cc12 (stereo not drawn) — inhibition (enzyme activity, inhibitor; 1 µM): 4.9%
